Screens deposited in PubChem BioAssay by several laboratories.
IMP-1 inh: IMP-1 metallo-beta-lactamase inhibitors, primary screen, biochemical, epi-absorbance readout, Pseudomonas aeruginosa enzyme. purified IMP-1, nitrocefin hydrolysis, epi-absorbance fluorescence. inhibition, % at 5.6 µM. 290,000 compounds, 0.45% hits. AID 1556, 2009;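 active = inhibition above the mean plus 3 SD of all compounds in the same screening run, cut at about 4.5% in these data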;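 note: 0% = IMP-1 with DMSO and 100% = DMSO wells lacking enzyme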
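System: purified IMP-1 / Input: IMP-1 dispensed at 0.2 nM / Medium: 50 mM HEPES pH 7.1, 50 µM ZnSO4, 0.05% Brij 35 / Timing: 15 min enzyme–compound preincubation, then 25 min nitrocefin reaction, 25 °C / Technique: plate fluorescence quenching by hydrolysis product, ex 480/em 530 nm / Repeats: singlicate testing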
MEKK2 WT-MEK5: modulators of MEK5 binding to wildtype MEKK2, primary screen, biochemical, multiplex bead flow cytometry, Alexa488-MEK5; Mitogen-activated protein kinase kinase kinase 2 (Homo sapiens), Q9Y2U5; Alexa488-MEK5 binding to MEKK2 WT; actives lie on both sides; binding response (% of control), % at 10 µM; 290,000 compounds, 1.1% hits; AID 1531, 2009; in the data active = binding response below about 67% or above about 130%
VIM-2 inh: VIM-2 metallo-beta-lactamase inhibitors, primary screen, biochemical, epi-absorbance readout, Pseudomonas aeruginosa enzyme; purified VIM-2, nitrocefin hydrolysis, epi-absorbance fluorescence; inhibition, % at 5.6 µM; 290,000 compounds, 0.89% hits; AID 1527, 2009;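 active = inhibition above the mean of all tested compounds plus 3 SD, cutoff set per screening run, cut at about 7.5% in these data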;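 note: red hydrolysis product quenches plate fluorescence so inhibitors raise well fluorescence; 0% = enzyme with DMSO and 100% = DMSO without enzyme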
MEKK2mut PB1 HTS: MEK5 binding signal on mutant MEKK2 PB1, primary screen, biochemical, multiplex bead flow cytometry, Alexa488-MEK5; percent response, % at 10 µM; Alexa488-MEK5 binding to MEKK2 mutant; 290,000 compounds, 0.35% hits; in the data active = percent response above about 24%, passing the limit was not always enough
MEKK3 PB1 HTS: modulators of MEKK3-MEK5 PB1 binding, primary screen, biochemical, wildtype MEKK3, multiplex bead flow cytometry, Alexa488-MEK5; Mitogen-activated protein kinase kinase kinase 3 (Homo sapiens), Q99759; bead-based flow cytometry, Alexa488-MEK5 binding to MEKK3; actives lie on both sides; 0 = blocked by unlabeled MEK5, 100 = vehicle; binding response (% of control), % at 10 µM; 290,000 compounds, 1.4% hits; AID 1529, 2009;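 active = binding response more than 3 SD above or below the average of its plate-row segment, actives on both sides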;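 note: Alexa488 bead fluorescence after subtracting the streptavidin-only scavenger bead signal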
Target sequence (Q99759 whole entry, looked up): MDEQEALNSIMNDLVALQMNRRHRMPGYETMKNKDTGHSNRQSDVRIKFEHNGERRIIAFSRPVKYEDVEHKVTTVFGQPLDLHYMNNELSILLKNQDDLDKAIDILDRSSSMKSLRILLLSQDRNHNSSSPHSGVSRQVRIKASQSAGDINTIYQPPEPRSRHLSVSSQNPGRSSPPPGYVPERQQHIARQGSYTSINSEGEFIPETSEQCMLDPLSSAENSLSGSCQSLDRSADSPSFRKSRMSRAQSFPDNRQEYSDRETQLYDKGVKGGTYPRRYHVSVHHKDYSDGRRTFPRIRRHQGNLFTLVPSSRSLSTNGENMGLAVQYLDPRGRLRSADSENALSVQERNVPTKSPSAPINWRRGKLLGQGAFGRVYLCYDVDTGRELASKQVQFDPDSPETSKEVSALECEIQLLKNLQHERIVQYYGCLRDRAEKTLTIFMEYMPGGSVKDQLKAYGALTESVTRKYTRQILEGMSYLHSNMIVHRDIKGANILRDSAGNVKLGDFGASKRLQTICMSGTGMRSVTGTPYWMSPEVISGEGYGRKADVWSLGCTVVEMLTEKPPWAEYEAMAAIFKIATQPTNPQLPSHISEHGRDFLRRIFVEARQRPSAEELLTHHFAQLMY
MEKK2wt confirm: modulators of MEK5 binding to wildtype MEKK2, confirmation, biochemical, single concentration, multiplex bead flow cytometry; binding response (% of control), % at 10 µM; shares compounds with MEKK3 PB1 HTS; Alexa488-MEK5 binding to MEKK2 WT; actives lie on both sides; 5,900 compounds, 2.4% hits; in the data active = binding response below about 16% or above about 210%; inactive = in between
MEKK2mut confirm: mutant MEKK2 PB1-MEK5 binding signal retest – biochemical, single concentration, multiplex bead flow cytometry, confirmation; shares compounds with MEKK3 PB1 HTS; Alexa488-MEK5 binding to MEKK2 mutant; percent response, % at 10 µM; 5,900 compounds, 2% hits; in the data active = percent response mostly above about 71%, no sharp cut-off; inactive = mostly below about 38%;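 note: higher means compound restores mutant binding toward wildtype level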
MEKK3 confirm: MEKK3 wild-type PB1 binding to MEK5, inhibitors, confirmation, biochemical, bead multiplex flow cytometry, single concentration, wildtype. shares compounds with MEKK3 PB1 HTS. Alexa488-MEK5 binding to MEKK3; active compounds read low. binding response (% of control), % at 10 µM. 5,900 compounds, 1.8% hits. AID 1894, 2009;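 active = binding response below 72% of control, or above a set upper limit, though filed actives all read lower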;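 note: 100% = DMSO only wells and 0% = binding blocked by excess unlabeled MEK5; lower values mean stronger disruption of MEK5 binding to MEKK3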
An asterisk follows results filed as active; / = not tested or not shown; [ ] = remark or other dose. Rows were chosen to be rich in hits. Some 3.4% of all compounds tested hit in one or more screens of this group.

SMILES	IMP-1 inh	MEKK2 WT-MEK5	VIM-2 inh	MEKK2mut PB1 HTS	MEKK3 PB1 HTS	MEKK2wt confirm	MEKK2mut confirm	MEKK3 confirm
COc1ccccc1NC(=O)CNC(=O)c1ccccc1C	0.8	78.0	-1.2	-17.0	75.0*[inhibitor]	102.0	3.0	107.0
N#Cc1ccc(NC(=O)CNc2cc(S(=O)(=O)N3CCOCC3)ccc2NCC2CCCO2)cc1 (configuration not stated)	-1.6	7.0*[inhibitor]	-1.7	-18.0	5.0*[inhibitor]	104.0	2.0	107.0
Cn1c(=O)c2c(ncn2CC(COCc2ccc(Cl)cc2)OCc2ccc(Cl)cc2)n(C)c1=O (configuration not stated)	-2.9	104.0	1.4	6.0	105.0	/	/	/
NC(N)=N/N=C/c1ccc(OCc2ccccc2)cc1	-3.0	162.0*[inhibitor]	0.2	17.0	67.0	154.0	29.0	114.0
O=C(CN1C(=O)/C(=C/c2cccc(Cl)c2)SC1=S)NC1C=CS(=O)(=O)C1 (configuration not stated)	4.4	102.0	-1.7	7.0	100.0	/	/	/
CC(=O)c1ccc(S(=O)(=O)N2CCCC(N(C)CCc3ccccn3)C2)cc1 (configuration not stated)	-2.5	106.0	-3.2	4.0	105.0	/	/	/
CC(NCC(O)COCCC12CC3CC(CC(C3)C1)C2)c1ccccc1 (configuration not stated)	-1.8	139.0*	-0.7	13.0	99.0	114.0	3.0	98.0
COC(=O)c1ccc(Nc2cc(C)nc3nc(C)nn23)cc1	1.6	89.0	7.2	-7.0	85.0	/	/	/
Cc1ccc(N2C(=O)c3cccc(Oc4ccc(Cl)cc4)c3C2=O)c(C)c1	-1.9	98.0	-2.7	-1.0	98.0	/	/	/
COc1ccc2sc(N(CCCN(C)C)C(=O)c3nc4ccccc4s3)nc2c1	-3.2	195.0*	-2.0	25.0	111.0	166.0	38.0	104.0
O=C(Nc1cc(C(F)(F)F)ccc1Cl)c1ccncc1	-1.1	96.0	-2.6	-5.0	103.0	/	/	/
Cc1cccc(C)c1NS(=O)(=O)c1ccc(NC(=O)c2ccc(Cl)c([N+](=O)[O-])c2)cc1	-2.6	115.0	-0.8	1.0	140.0*	100.0	-2.0	101.0
CCN=C1SC(CC(=O)Nc2ccc3c(c2)OCO3)C(=O)N1CC (configuration not stated)	-1.7	101.0	-2.3	-3.0	102.0	/	/	/
CCOC(=O)c1c(NC(=S)Nc2ccccc2)sc(C)c1C	-3.3	93.0	-2.5	4.0	82.0	/	/	/
Cc1ccc(-c2nc(NCCN3CCOCC3)c3ccccc3n2)cc1	-2.0	88.0	-0.9	-6.0	72.0*[inhibitor]	101.0	2.0	97.0
Cc1cc(NC(=O)c2cc(Cl)ccc2Cl)no1	-0.6	106.0	-1.6	5.0	106.0	/	/	/
COc1ccc(C(C(=O)OC(C)CN(C)C)c2ccccc2)cc1 (configuration not stated)	-1.9	116.0	-1.9	25.0*	107.0	54.0	-36.0	45.0*
CC1Cc2ccccc2N1C1=CC(=O)CCC1 (configuration not stated)	0.6	0.0*[inhibitor]	0.4	-47.0	0.0*[inhibitor]	108.0	9.0	106.0
CCOc1cccc2sc(N(CCN(C)C)C(=O)c3ccc4c(c3)OCCO4)nc12	-5.5	117.0	-1.6	10.0	105.0	/	/	/
